From paper PMC3483362 (Journal of inorganic biochemistry, 2012)
pIC50: −log10 of the molar value. “Also recorded” adds a separate entry of the source.

Tests used:
[1] = tested on: plasmid (pBR322) DNA; test: Electrophoresis mobility shift assay; type: binding; conditions: 37 °C, 20 h, increasing molar ratios
Summary of the method: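 pBR322 plasmid DNA (20 µg/mL) in 5 mM Tris/HCl, 50 mM NaClO₄, pH 7.39 was incubated with test compound at compound/DNA molar ratios of 0.25–4.0, 37 °C, 20 h, in the dark. Free DNA and cisplatin-DNA served as controls. Samples ran on 1% agarose in TAE for 1.5 h at 80 V, with GelRed staining for 30 min.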

[2] = tested on: Jurkat sh-Bak cells (Bax/Bak-deficient Jurkat cells); test: Activity against apoptosis-resistant cells; type: cell-based, human; conditions: cisplatin-resistant
[3] = Solubility; type: physicochemical
[4] = Stability in solution by 31P{1H} and 1H NMR; type: physicochemical; conditions: RT
[5] = tested on: Calf Thymus DNA; test: Interaction with CT DNA by circular dichroism; type: binding; conditions: drug/DNA ratios 0.1-1.0, 37 °C, 20 h
Summary of the method: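 CT DNA (195 µM) in 5 mM Tris/HCl, 50 mM NaClO₄, pH 7.39 received test compound from fresh 5 mM stocks in DMSO-H₂O (1:99). Mixtures were kept 20 h at 37 °C in the dark. CD spectra were recorded at 25 °C over 220–320 nm, blank-corrected, smoothed with a Savitzky-Golay filter, and expressed in molar ellipticity.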

[6] = tested on: DU-145 human prostate cancer cells; test: Cell death pathway; type: cell-based; conditions: 24 h
Summary of the method: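 DU-145 cells in RPMI 1640 with 5% FCS, L-glutamine and penicillin/streptomycin were seeded at 1×10⁵ cells/mL and allowed to attach. Test compound (1% DMSO, diluted in water) was given for 24 h. Nuclei were stained with Hoechst (10 µg/ml) and imaged under UV. For flow cytometry, cells went into Hepes pH 7.4 annexin buffer with Annexin V conjugate (0.5 µg/ml) and 7-AAD, 37 °C, 15 min.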

[7] = tested on: human Jurkat-T acute lymphoblastic leukemia cells; test: Cytotoxicity by modified MTT-reduction method, 24 h; type: cell-based
[8] = target: human serum albumin (HSA) (Homo sapiens, UniProt P02768); test: HSA fluorescence quenching; type: binding; conditions: excitation 295 nm, HSA 10 µM, phosphate buffer pH 7.39; compared to cisplatin
Summary of the method: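 HSA (10 µM) in phosphate buffer pH 7.39 received ten successive additions from an 8 mM DMSO stock of test compound, with a read 240 s after each. Tryptophan excitation was at 295 nm and emission was recorded at 300–450 nm at room temperature. Data were fitted to the Stern-Volmer equation F₀/F = 1 + K_SV[Q].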

[9] = tested on: MOLT-4 human leukemia cell line; conditions: read-out: IC50 MOLT-4; cited from earlier work
[10] = tested on: Jurkat cells; test: Cell death pathway; type: cell-based, human; conditions: 24 h, concentrations for IC50 values
Summary of the method: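 Jurkat cells (5 ×10⁵ cells/ml) exposed to test compound for 24 h. Nuclei stained with Hoechst (10 µg/ml) and photographed under UV light. For flow cytometry, cells were held in annexin binding buffer (140 mM NaCl, 2.5 mM CaCl₂, 10 mM Hepes/NaOH, pH 7.4) with fluorescent AnnexinV (0.5 µg/ml) and 7-AAD (50ng/µl) at 37 °C for 15 min, then diluted with buffer and counted.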

[11] = tested on: DU-145 human prostate cancer cells; test: Cytotoxicity by modified MTT-reduction method, 24 h; type: cell-based; conditions: DU-145 cells
Summary of the method: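 DU-145 cells were grown in RPMI 1640 with 5% FCS, L-glutamine and penicillin/streptomycin, seeded at 1 ×10⁵ cells/mL and allowed to attach. […] After 24 h, proliferation was read by a modified MTT-reduction method and IC₅₀ derived.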

Sequence of human serum albumin (HSA) (P02768 25-609): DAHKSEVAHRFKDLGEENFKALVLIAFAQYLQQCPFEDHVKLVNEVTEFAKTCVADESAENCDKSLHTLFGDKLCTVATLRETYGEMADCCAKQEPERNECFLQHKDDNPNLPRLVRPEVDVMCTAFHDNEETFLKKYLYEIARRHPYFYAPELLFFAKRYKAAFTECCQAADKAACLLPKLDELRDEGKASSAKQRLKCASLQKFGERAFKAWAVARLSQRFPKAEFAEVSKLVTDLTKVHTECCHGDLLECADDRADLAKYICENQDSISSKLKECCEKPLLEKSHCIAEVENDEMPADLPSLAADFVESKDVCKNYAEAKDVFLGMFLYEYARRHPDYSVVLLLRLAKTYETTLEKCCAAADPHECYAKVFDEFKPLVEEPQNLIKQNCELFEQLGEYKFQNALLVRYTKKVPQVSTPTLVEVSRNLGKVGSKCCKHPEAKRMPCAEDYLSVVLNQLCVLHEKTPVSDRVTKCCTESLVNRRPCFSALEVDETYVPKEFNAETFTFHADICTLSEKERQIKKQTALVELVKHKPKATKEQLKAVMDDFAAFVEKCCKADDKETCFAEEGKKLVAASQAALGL

| SMILES | effect on electrophoretic mobility of pBR322 forms [1] | toxicity to Jurkat sh-Bak cells [2] | solubility in H2O ([3]; H2O) | stable in DMSO solution (time) ([4]; DMSO) [days] | stable in H2O (time) ([4]; H2O) [h] | effect on CD spectrum of CT DNA / interaction with CT DNA [5] | cell death / growth in DU-145 cells [6] | times more cytotoxic than cisplatin [7] | quenching of HSA fluorescence [8] | solubility at concentrations required for ITC ([3]; ITC conditions, phosphate buffer) | pIC50 [9] | cell death in Jurkat cells [10] | times more cytotoxic than cisplatin [11] [times] |
| --- | --- | --- | --- | --- | --- | --- | --- | --- | --- | --- | --- | --- | --- |
| N.N.[Cl][Pt][Cl] [Cisplatin, reference compound] | decrease in mobility of the CCC form and an increase in mobility of the OC form | activity is totally dependent on the presence of functional Bax and Bak |  |  |  |  |  |  |  |  |  |  |  |
| O=C(N=P12CN3CN(CN(C3)C1)C2)c1ccccn1 [Compound 1, TPA=N-C(O)-2-NC5H4 (N,N-IM)] | does not cause any shift for either form |  | soluble | 14 | 3 |  |  |  |  |  |  |  |  |
| O=C1[N-][Au]([Cl])([Cl])[n+]2ccccc21 [Compound 5, [AuCl2(HN-C(O)-2-NC5H4)]] |  | exhibited some toxicity |  |  |  | decrease in helicity (destabilizing effect); also recorded: interacts more strongly with DNA most likely by intercalation | do not induce cell death in DU-145 at 24 h | seven | higher quenching | poor solubility at the required concentrations | 5.51 | induced cell death in Jurkat cells; also recorded: induce both necrotic and apoptotic cell death | 4 |
